Experimental data: ChEMBL document CHEMBL2375318, “Design, synthesis and antimicrobial activity of novel benzothiazole analogs” (Eur J Med Chem, 2013)
≈ marks a conversion by molar mass, not a printed value.

What was measured:
Aspergillus fumigatus = assay: Antimicrobial activity against Aspergillus fumigatus clinical isolate after 18 to 24 hrs by micro-dilution method; assay type: functional
Method in brief: (§1)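 Broth micro-dilution MIC, fungi. Fresh broth cultures were made in normal saline. Compounds were serially diluted in microtiter plates across 8 concentrations, 100 down to 0.78. Standardized inoculum was 1–2 × 10^7 cfu/ml. Medium was Sabouraud dextrose pH 7.3 ± 0.2. Plates were incubated aerobically at 37 °C for 18–24 h. MIC is the lowest concentration with no visible growth or turbidity versus control. Fluconazole was the reference.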

Aspergillus niger = assay: Antimicrobial activity against Aspergillus niger clinical isolate after 18 to 24 hrs by micro-dilution method; assay type: functional; method in brief: as §1
Cryptococcus neoformans = assay: Antifungal activity against Cryptococcus neoformans clinical isolate after 18 to 24 hrs by micro-dilution method; assay type: functional; method in brief: as §1
Pichia kudriavzevii = assay: Antifungal activity against Candida krusei ATCC 6258 after 18 to 24 hrs by micro-dilution method; assay type: functional; method in brief: as §1
Candida albicans [1] = assay: Antifungal activity against Candida albicans ATCC 90028 after 18 to 24 hrs by micro-dilution metho; assay type: functional; method in brief: as §1
Candida albicans [2] = assay: Antifungal activity against Candida albicans clinical isolate after 18 to 24 hrs by micro-dilution method; assay type: functional; method in brief: as §1
Candida tropicalis = assay: Antifungal activity against Candida tropicalis ATCC 750 after 18 to 24 hrs by micro-dilution method; assay type: functional; method in brief: as §1
Shigella boydii = assay: Antimicrobial activity against Shigella boydii clinical isolate after 18 to 24 hrs by micro-dilution method; assay type: functional
[3] = Cytotoxicity against human RBC assessed as hemolytic activity at 100 uM after 1 hr by spectophotometry; assay type: cell-based, Erythrocyte; settings: red blood cells (RBC), read-out: Activity
Method in brief: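 Hemolysis, fresh human blood. RBCs were washed three times in PBS (spun 3000 rpm, 7 min, room temperature) and adjusted to 5×10^8 cells/ml. Cell suspension was added to buffer holding 100 μM compound in 1% v/v DMSO/PBS. Controls were 1% DMSO/PBS and sterile water. Samples were shaken at 37 °C for 1 h, spun at 1300 rpm for 5 min, and supernatant absorbance read at 540 nm.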

Pseudomonas aeruginosa = assay: Antimicrobial activity against Pseudomonas aeruginosa ATCC 27893 after 18 to 24 hrs by micro-dilution method; assay type: functional
Klebsiella pneumoniae = assay: Antimicrobial activity against Klebsiella pneumoniae clinical isolate after 18 to 24 hrs by micro-dilution method; assay type: functional
Escherichia coli = assay: Antimicrobial activity against Escherichia coli ATCC 35218 after 18 to 24 hrs by micro-dilution method; assay type: functional
Salmonella typhi = assay: Antimicrobial activity against Salmonella typhi MTCC 3216 after 18 to 24 hrs by micro-dilution method; assay type: functional, Salmonella enterica subsp. enterica serovar Typhi; settings: Salmonella enterica
Method in brief: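 Broth microdilution with twofold serial dilutions from 100 down to 0.78, eight concentrations. Fresh cultures were made up in normal saline, and 0.1 ml of standardized inoculum (1–2 × 10^7 cfu/ml) was added per well. Plates were incubated aerobically at 37 °C for 18–24 h on Mueller-Hinton agar/Luria broth. MIC was the lowest concentration with no visible turbidity compared with the control.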

Enterococcus faecalis = assay: Antimicrobial activity against Enterococcus faecalis clinical isolate after 18 to 24 hrs by micro-dilution method; assay type: functional
Staphylococcus aureus = assay: Antimicrobial activity against Staphylococcus aureus ATCC 25323 after 18 to 24 hrs by micro-dilution method; assay type: functional

SMILES	MIC (Aspergillus fumigatus) [µg/mL]	MIC (Aspergillus niger) [µg/mL]	MIC (Cryptococcus neoformans) [µg/mL]	MIC (Pichia kudriavzevii) [µg/mL]	MIC (Candida albicans [1]) [µg/mL]	MIC (Candida albicans [2]) [µg/mL]	MIC (Candida tropicalis) [µg/mL]	MIC (Shigella boydii) [µg/mL]	hemolysis at 1 h, 100 µM [3] [%]	MIC (Pseudomonas aeruginosa) [µg/mL]	MIC (Klebsiella pneumoniae) [µg/mL]	MIC (Escherichia coli) [µg/mL]	MIC (Salmonella typhi) [µg/mL]	MIC (Enterococcus faecalis) [µg/mL]	MIC (Staphylococcus aureus) [µg/mL]
FC(F)(F)Oc1ccc(-n2cc(CN(Cc3cn(-c4ccc(OC(F)(F)F)cc4)nn3)c3nc4ccccc4s3)nn2)cc1	25 (≈ 39.5 µM)	12.5 (≈ 19.8 µM)	3.12 (≈ 4.93 µM)	12.5 (≈ 19.8 µM)	3.12 (≈ 4.93 µM)	12.5 (≈ 19.8 µM)	12.5 (≈ 19.8 µM)	100 (≈ 158 µM)	9.12	25 (≈ 39.5 µM)	12.5 (≈ 19.8 µM)	25 (≈ 39.5 µM)	> 100	12.5 (≈ 19.8 µM)	12.5 (≈ 19.8 µM)
COc1cc(-n2cc(CN(Cc3cn(-c4cc(OC)c(OC)c(OC)c4)nn3)c3nc4ccccc4s3)nn2)cc(OC)c1OC	> 100	> 100	> 100	6.25 (≈ 9.69 µM)	> 100	> 100	> 100	> 100	36.6	> 100	> 100	> 100	> 100	> 100	> 100
Clc1ccc(-n2cc(CN(Cc3cn(-c4ccc(Cl)cc4Cl)nn3)c3nc4ccccc4s3)nn2)c(Cl)c1	1.56 (≈ 2.59 µM)	1.56 (≈ 2.59 µM)	3.12 (≈ 5.18 µM)	6.25 (≈ 10.4 µM)	6.25 (≈ 10.4 µM)	12.5 (≈ 20.8 µM)	12.5 (≈ 20.8 µM)	> 100	4.54	> 100	> 100	50 (≈ 83 µM)	> 100	50 (≈ 83 µM)	50 (≈ 83 µM)
